The results in this text go back to ChEMBL document CHEMBL5331127, “Discovery of ARD-2051 as a Potent and Orally Efficacious Proteolysis Targeting Chimera (PROTAC) Degrader of Androgen Receptor for the Treatment of Advanced Prostate Cancer” (J Med Chem, 2023).

The subject of data set [1] is VCaP. The data set is described as follows: Antitumor activity against human VCaP cells xenografted in CB17 SCID mouse assessed as tumor growth inhibition at 30 mg/kg, po administered for 21 days. It is filed as functional. To be noted: 504 h, time 21 day, read-out: TGI. On the technique in general: In xenograft studies the graft and the host belong to different species.

The nature of data set [2]: Metabolic stability in monkey liver microsomes assessed as half life at 1 uM measured upto 45 mins in presence of NADPH by LC-MS/MS analysis. To be noted: rhesus monkey, 0.75 h. It is filed as ADME, Macaca mulatta, Microsome. In short, it runs like this: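 Pooled liver microsomes from each species: 1 μM compound with 0.5 mg/mL microsomes and 1.7 mM NADPH in 0.1 M K-phosphate, pH 7.4, 5 mM MgCl2, 37 °C. Sampled at 0, 5, 10, 15, 30 and 45 min with cold ACN quench. No-NADPH incubation as negative control; ketanserin as positive control. LC-MS/MS; half-life from ln(remaining) versus time.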
(Liver microsomes are a subcellular fraction often used to study metabolism.)

Data set [3] is described as follows: Plasma protein binding in human at 1 uM after 5 hrs by equilibrium dialysis based LC-MS/MS analysis. Format: ADME, cell-free. In short, it runs like this:
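Equilibrium dialysis of pooled plasma of each species spiked at 1 μM against 0.1 M sodium phosphate, pH 7.4. 5 h at 37 °C with shaking at 60 rpm. Both sides matrix-matched, ACN/IS quench, LC/MS. % bound = 100 − (buffer/plasma peak-area ratio × 100); recovery also calculated. Warfarin as reference.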
(In general: In equilibrium dialysis only unbound substance equilibrates across the membrane.)

A short description of data set [4]: Downregulation of KLK3 gene expression in human LNCaP cells at 10 nM incubated for 24 hrs by qRT-PCR analysis. It is filed as functional. In short, it runs like this: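 LNCaP cells (RPMI 1640) or VCaP cells (DMEM Glutamax), both with 10% FBS, treated for 24 h. KLK3 mRNA measured by qRT-PCR and calculated by the comparative CT method against GAPDH and vehicle.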

Data set [5] in a line: Drug concentration in ICR mouse plasma at 10 mg/kg, po measured after 6 hrs. It is filed as ADME, organism-based. In short, it runs like this:
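Mice given a single 10 mg/kg dose by oral gavage, 3 mice per time point. Plasma drug levels measured at 1, 3, 6 and 24 h; mean ± SD reported.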

The nature of data set [6]: AUC(0 to t) in Sprague-Dawley rat at 1 mg/kg, iv measured upto 24 hrs by LC-MS/MS analysis. It is filed as ADME, organism-based. Details: time < 24 hrs, dose 1 mg/kg, route iv. To be noted: in vivo. In outline: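 Male ICR mice (2 mg/kg), male SD rats (1 mg/kg) or male Beagle dogs (1 mg/kg) given a single intravenous dose in 10% PEG400 + 90% PBS adjusted to pH 8.0 with NaOH.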

In data set [7] the test system is VCaP. The data set is described as follows: Induction of androgen receptor degradation in human VCaP cells at 100 nM pretreated with MG132 for 2 hrs followed by compound addition and 3 hrs by Western blot analysis. To be noted: time 5.0 hrs. It is filed as functional, cell-based. In outline:
(§1)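 LNCaP or VCaP cells pretreated 2 h with DMSO, ARi-12 (10 μM), thalidomide (10 μM), MG-132 (3 μM) or MLN4924 (0.5 μM), then given degrader at 100 nM for 3 h. AR measured by Western blot with GAPDH as loading control.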

A further data set has as its target T1, Androgen receptor (Homo sapiens, UniProt P10275).
T1 sequence (P10275 whole entry): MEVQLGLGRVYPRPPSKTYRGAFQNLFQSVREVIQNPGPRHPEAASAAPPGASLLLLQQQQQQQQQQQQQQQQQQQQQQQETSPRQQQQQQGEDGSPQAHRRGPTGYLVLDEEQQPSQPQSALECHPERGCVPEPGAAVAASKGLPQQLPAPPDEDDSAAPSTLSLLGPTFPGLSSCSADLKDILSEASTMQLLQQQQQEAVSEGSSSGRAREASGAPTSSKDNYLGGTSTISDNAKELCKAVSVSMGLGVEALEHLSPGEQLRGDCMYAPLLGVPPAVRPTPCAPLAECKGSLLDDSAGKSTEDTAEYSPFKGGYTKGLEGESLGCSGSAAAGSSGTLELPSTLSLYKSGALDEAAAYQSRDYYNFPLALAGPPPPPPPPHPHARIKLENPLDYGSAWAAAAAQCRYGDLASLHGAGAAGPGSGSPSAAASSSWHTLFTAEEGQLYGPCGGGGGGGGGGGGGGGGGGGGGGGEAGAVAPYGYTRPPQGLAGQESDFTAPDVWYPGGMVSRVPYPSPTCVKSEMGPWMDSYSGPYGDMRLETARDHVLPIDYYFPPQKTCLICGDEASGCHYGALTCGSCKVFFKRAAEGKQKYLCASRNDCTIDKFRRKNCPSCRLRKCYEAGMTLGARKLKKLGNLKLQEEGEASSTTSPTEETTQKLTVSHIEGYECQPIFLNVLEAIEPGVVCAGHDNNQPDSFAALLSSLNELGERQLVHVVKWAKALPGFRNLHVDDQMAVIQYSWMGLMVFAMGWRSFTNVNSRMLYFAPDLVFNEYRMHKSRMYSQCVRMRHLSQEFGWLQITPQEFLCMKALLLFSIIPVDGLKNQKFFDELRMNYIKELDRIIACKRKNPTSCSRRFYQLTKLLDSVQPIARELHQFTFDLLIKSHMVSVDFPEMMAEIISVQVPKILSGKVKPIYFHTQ
Briefly: Induction of androgen receptor degradation in human VCaP cells incubated for 24 hrs by Western blot analysis. Format: cell-based.

The nature of data set [8]: Volume of distribution at steady state in Sprague-Dawley rat at 1 mg/kg, iv measured upto 24 hrs by LC-MS/MS analysis. The note with it: in vivo. It is filed as ADME, organism-based.
Data set [9] can be described thus: Metabolic stability in mouse plasma assessed as half life at 1 uM measured upto 120 mins by LC-MS/MS analysis. Format: ADME, cell-free. The note with it: 2 h. In short, it runs like this: (§2)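 Compound at 1 μM final in pre-warmed plasma of each species, 37 °C for up to 2 h. ACN/IS quench at 0, 5, 15, 30, 60 and 120 min; LC/MS. Procaine as reference (benfluorex for rat). t1/2 = 0.693/slope of ln(fraction remaining) versus time.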

A short description of data set [10]: Oral bioavailability in Beagle dog at 3 mg/kg measured up to 24 hrs by LC-MS/MS analysis. It is filed as ADME, organism-based, Canis lupus familiaris. To be noted: in vivo. In outline:
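Male Beagle dogs. IV 1 mg/kg in 10% PEG400 + 90% PBS (pH 8.0); PO 3 mg/kg in 90% PEG400 + 10% Cremophor. Plasma PK to 24 h; F from IV and PO exposure.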

The nature of data set [11]: Drug concentration in CB17 SCID mouse plasma xenografted with human VCaP cells at 12.5 mg/kg, po measured after 24 hrs by LC-MS/MS analysis. It is filed as ADME, organism-based. In short, it runs like this:
(§3)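 SCID mice bearing one VCaP tumour each given a single oral 12.5 mg/kg dose in 100% PEG200. Plasma and tumour tissue collected at 6 and 24 h, 3 mice per time point. Values are mean ± SD.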

The nature of data set [12]: Metabolic stability in monkey hepatocytes assessed as half life at 1 uM measured upto 120 mins in presence of NADPH by LC-MS/MS analysis. Format: ADME, cell-based, Macaca mulatta, Hepatocyte. To be noted: rhesus monkey, 2 h.
The nature of data set [13]: Drug concentration in CB17 SCID mouse tumor xenografted with human VCaP cells at 12.5 mg/kg, po measured after 6 hrs by LC-MS/MS analysis. Format: ADME, organism-based, Neoplasm. The note with it: read-out: Ct. In outline:
as §3

For the next data set, the system named is LNCaP. Briefly: Induction of androgen receptor degradation in human LNCaP cells at 100 nM pretreated with MG132 for 2 hrs followed by compound addition and 3 hrs by Western blot analysis. It is filed as functional, cell-based. The note with it: time 5.0 hrs. In short, it runs like this: as §1
Data set [14] can be described thus: Metabolic stability in rat plasma assessed as half life at 1 uM measured upto 120 mins by LC-MS/MS analysis. It is filed as ADME, cell-free. The note with it: 2 h. In short, it runs like this:
as §2

Activity calls are given as the source filed them. The calls are words filed in the database; no cut-off is given here. Some results are limits rather than exact numbers.

One may read the EC50 as the midpoint of the concentration-response curve. For orientation: Vdss means the apparent volume that relates the amount in the body to the concentration in plasma or blood. Turning to `C[C@H]1CC2(CCN(c3ccc(C(=O)N4CCN(C5CN(c6ccc7c(c6)C(=O)N(C6CCC(=O)NC6=O)C7=O)C5)CC4)cc3)CC2)CN1c1ccc(C#N)c(Cl)c1` (stereo partly specified), the inhibition in vivo at 30 mg/kg in the data set with VCaP [1] came to 80%. Besides, the t1/2 in data set [2] is on record as over 60 min; in data set [9], over 120 min; in data set [12], over 120 min; in [14] it was over 120 min. For the same compound, the PPB in data set [3] was determined as 99.1%. Also, the Activity in data set [4] is given as 79%. The concentration at 6 h in data set [5] was 369 ng/mL; in [13] it was 946 ng/mL. In addition, in [6], the AUCt amounted to 1560 ng·h/mL. For the same compound, the result in the data set on VCaP [7] and in the data set on LNCaP was inactive. On Androgen receptor, this compound came in with an EC50 of 0.6 nM. The compound further registered a Vdss in [8] of 1.3 L/kg. The compound further registered a F in data set [10] of 46%. Besides, in data set [11], the concentration at 24 h is 742 ng/mL.
